# Published values collected from several papers.
# Target: NUAK family SNF1-like kinase 1 (NUAK1, Homo sapiens, UniProt O60285)
# Residues used in one study (O60285 1-661): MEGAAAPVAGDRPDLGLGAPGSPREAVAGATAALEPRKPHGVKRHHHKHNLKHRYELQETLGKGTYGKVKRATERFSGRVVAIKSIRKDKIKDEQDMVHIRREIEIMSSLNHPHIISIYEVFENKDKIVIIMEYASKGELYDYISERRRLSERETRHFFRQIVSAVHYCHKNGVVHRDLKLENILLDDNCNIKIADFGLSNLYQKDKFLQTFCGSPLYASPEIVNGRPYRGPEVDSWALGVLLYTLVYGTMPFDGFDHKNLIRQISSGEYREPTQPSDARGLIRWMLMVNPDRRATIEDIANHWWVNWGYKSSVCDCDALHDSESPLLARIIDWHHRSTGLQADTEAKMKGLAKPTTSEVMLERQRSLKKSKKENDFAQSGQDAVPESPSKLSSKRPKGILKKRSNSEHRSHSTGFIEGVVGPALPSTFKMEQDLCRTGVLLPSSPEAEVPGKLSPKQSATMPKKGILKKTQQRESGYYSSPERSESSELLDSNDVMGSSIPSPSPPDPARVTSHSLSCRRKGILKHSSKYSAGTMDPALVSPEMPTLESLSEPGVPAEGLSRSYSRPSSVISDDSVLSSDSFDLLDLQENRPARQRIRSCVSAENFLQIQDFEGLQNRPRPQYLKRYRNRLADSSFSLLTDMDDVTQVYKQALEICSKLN
Compound,read-out,method,tested at,remaining binding
COc1cnc(Nc2cccc(S(N)(=O)=O)c2)nc1N1CCN(c2ccccc2)CC1,binding,competition with immobilised ligand,1 µM,82%
CN(C)c1ncc(F)c(-c2cnn3ncccc23)n1,binding,,1 µM,100%
Cn1cc(Cl)c2c(Oc3c(F)cc(Nc4cc(Cl)nc(N)n4)cc3F)ccnc21,cell-free assay,competition with immobilised ligand,0.1 µM,96%
c1cnn2ncc(-c3ccnc(N4CCC45COC5)n3)c2c1,binding,,1 µM,100%
O=C(NCc1ncc(C(F)(F)F)cc1Cl)c1ccc2c(c1)C1(CCS(=O)(=O)CC1)[C@H](C1CC1)N2S(=O)(=O)c1ccc(F)cc1,cell-free assay,competition with immobilised ligand,1 µM,83%
N[C@@H]1CCN(c2nccc(-c3cnn4ncccc34)n2)C1,binding,,1 µM,44%
O=C(NCCCN1CCOCC1)c1ccc(Nc2nccc(-c3cc4ccccc4s3)n2)cc1,binding,competition with immobilised ligand,1 µM,13%
CCN1CCN(Cc2ccc(C(=O)Nc3ccc(C)c(Oc4ccc5c(c4)CC(=O)N5)c3)cc2C(F)(F)F)CC1,binding,competition with immobilised ligand,1 µM,100%
CN(C)c1nccc(-c2cnn3ncccc23)n1,binding,,1 µM,97%
O=C1CCc2cc(Nc3cc(OC4CCOCC4)c([N+](=O)[O-])cc3Cl)ccc2N1,cell-free assay,competition with immobilised ligand,1 µM,100%
O=C(c1ccc(Nc2ncc(Cl)c(-c3ccc(Cl)s3)n2)cc1)N1CCC(N2CCCC2)CC1,binding,competition with immobilised ligand,1 µM,0.65%
c1cncc(-c2cccc(Nc3nccc(NC4CCCCC4)n3)c2)c1,binding,competition with immobilised ligand,10 µM,16%
O=C(Nc1c[nH]nc1C(=O)NC1CCNCC1)c1cc(F)cc(F)c1,binding,competition with immobilised ligand,1 µM,76%
CCCCN(CCCC)C(=O)CN1C[C@@H](c2cc(OC)c3c(c2)OCO3)[C@H](C(=O)O)[C@H]1CC(C)(C)CCC,cell-free assay,competition with immobilised ligand,1 µM,82.4%
CC1CCCN1c1nccc(-c2cnn3ncccc23)n1 (stereo not drawn),binding,,1 µM,89%
Cc1cnc(Nc2ccc(C(=O)N3CCC(N4CCCC4)CC3)cc2)nc1-c1cc2ccccc2s1,binding,competition with immobilised ligand,1 µM,2.7%
CN(C)C(=O)Cn1cc(-c2nc([C@@](C)(c3ccc(-c4cnc(N)nc4)cc3)C3CC3)no2)cn1,cell-free assay,competition with immobilised ligand,1 µM,100%
C[C@H]1CCN(c2nccc(-c3cnn4ncccc34)n2)C1,binding,,1 µM,90%
